Source: publication PMC3060938 (Clinical cancer research : an official journal of the …, 2011)
Values joined by “and” are separate entries in the source; they are usually repeats but may differ in a detail not shown here. Identical values can stand only once.

Assays:
[1] = test system: advanced solid tumors; test: Tumor response; type: in vivo, human
[2] = test system: HSP90; test: Western blotting of HSP72, CDK4 and LCK in patients' PBMC; type: in vivo, human
Method in brief: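 Blood drawn pre-dose, at end of infusion and 1, 8, 24, 48 and 96 h post-dose, plus 24 h after the fifth weekly infusion. PBMC isolated by Ficoll-Hypaque and stored at −80°C. Lysates blotted for HSP72, CDK4 and LCK, with GAPDH as loading control. Each time-point visually compared with pre-treatment and scored 0-5 against a positive control.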

[3] = Plasma pharmacokinetics of 17-DMAG by HPLC-MS, non-compartmental analysis; type: in vivo, human
Method in brief: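 Sampled in course 1: pre-dose, at 30 and 60 min into the 1-h infusion, then 5 min to 96 h after infusion end. Heparinised blood held on ice, spun 252g for 5 min at 4°C, plasma kept at −80°C. Drug measured by validated HPLC-MS. Non-compartmental analysis with constant infusion input. Dose proportionality of AUC and Cmax assessed by linear regression.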

[4] = Phase I dose escalation of weekly IV 17-DMAG: toxicity; type: in vivo, human
Method in brief: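 Weekly 1-h IV infusion, continuous, in 4-week cycles, of drug diluted to 0.1-1.0 mg/mL in 0.9% saline or 5% dextrose. Accelerated titration escalation from 2.5 mg/m2, up to 106 mg/m2. AEs graded by NCI-CTCAE v3.0. DLT assessed over the first 28 days. Cohorts expanded to 6 after DLT. MAD defined as ≥2/6 with DLT; MTD as the prior level with ≤1/6.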

[5] = test system: NCI 60 human tumor cell line panel; settings: read-out: Mean IC50, no reference given; cited from earlier work
[6] = test system: HSP72; test: HSP72 in PBMC and plasma by ELISA; type: in vivo, human
Method in brief: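 Human patients with advanced solid tumours received a weekly 1-h IV infusion of the test compound, given at 0.1-1.0 mg/mL in 0.9% saline or 5% dextrose. Blood was drawn pre-dose and 24 h post-dose. PBMC were Ficoll-Hypaque separated and stored at −80 °C. HSP72 was measured in PBMC (fmole/μg protein) and plasma (fmole/ml). Each cohort's mean change was compared with the first cohort's by one-tailed t-test (p ≤ 0.05).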

[7] = test system: HSP90; test: Western blotting of HSP72, CDK4 and ERBB2 in paired tumor biopsies; type: in vivo, human
Method in brief: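 Tumour biopsies were taken before and 24 h after the first weekly 1-h IV dose, snap frozen and stored at −80 °C; five paired biopsies per cohort were planned. Lysates were western blotted for HSP72, CDK4 and ERBB2, with GAPDH loading control and HT29 positive control. Each band was scored 0-5 against pre-treatment; a one-point change counted. Signature: HSP72 induction plus CDK4 and/or ERBB2 depletion. Two blinded assessors verified results.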

Structure (SMILES): CO[C@H]1/C=C\C=C(/C)C(=O)NC2=CC(=O)C(NCCN(C)C)=C(C[C@@H](C)C[C@H](OC)[C@H](O)[C@@H](C)/C=C(\C)[C@@H]1OC(N)=O)C2=O [17-DMAG, 17-dimethylaminoethylamino-17-demethoxygeldanamycin]
- Time on treatment before PD ([1]; patient with CRPC and complete response, 5mg/m^2 escalated to 20mg/m^2): 124 weeks
- Best tumor response ([1]; patient with CRPC, 5mg/m^2 escalated to 20mg/m^2, confirmed by CT and PSA): complete response
- Time on study with stable disease ([1]; patient with CRPC, 20mg/m^2): 59 weeks
- Time on study with stable disease ([1]; patient with chondrosarcoma, 5mg/m^2 escalated to 20mg/m^2): 28 weeks
- Time on study with stable disease ([1]; patient with clear cell renal cancer, 80mg/m^2): 76 weeks
- Time on treatment before PD ([1]; patient with metastatic melanoma and partial response, 40mg/m^2): 159 weeks
- Best tumor response ([1]; patient with metastatic melanoma, 40mg/m^2): partial response
- Patients with progressive disease (PD) ([1]; twenty patients evaluable, all dose levels): Nine
- Dose at which transient HSP72 induction (< 24 hours) was detected in PBMCs [2]: ≥ 5 mg/m^2
- Dose at which CDK4 depletion was demonstrated in PBMC ([2]; some patients): ≥ 80 mg/m^2
- Half life ([3]; dose 40.0 mg/m^2, 1 hr IV infusion, 3 patients): 21.5 ± 4.3 (19.7) hr
- Half life ([3]; dose 80.0 mg/m^2, 1 hr IV infusion, 8 patients): 27.8 ± 7.1 (25.4) hr
- Cmax ([3]; human, intravenous, 80 mg/m2): 2680 nM
- Vd ([3]; human, intravenous, 80 mg/m2): 385 L
- clearance ([3]; human, intravenous, 80 mg/m2): 315 mL/min
- AUC ([3]; human, iv, 2.5 mg/m^2): 0.581 ± 0.236 µM·h
- Cmax ([3]; human, iv, 2.5 mg/m^2): 64.1 ± 19.7 nM
- clearance ([3]; human, iv, 2.5 mg/m^2): 218 mL/min
- half-life ([3]; human, iv, 2.5 mg/m^2): 25.2 ± 12.9 h
- AUC ([3]; human, iv, 5 mg/m^2): 0.864 ± 0.651 µM·h
- Cmax ([3]; human, iv, 5 mg/m^2): 85.4 ± 55.2 nM
- clearance ([3]; human, iv, 5 mg/m^2): 858 mL/min
- half-life ([3]; human, iv, 5 mg/m^2): 18.4 ± 7.5 h
- AUC ([3]; human, iv, 20 mg/m^2): 3.73 ± 2.04 µM·h
- Cmax ([3]; human, iv, 20 mg/m^2): 480 ± 176 nM
- clearance ([3]; human, iv, 20 mg/m^2): 345 mL/min
- half-life ([3]; human, iv, 20 mg/m^2): 28.7 ± 14.2 h
- AUC ([3]; human, iv, 40 mg/m^2): 6.51 ± 3.22 µM·h
- Cmax ([3]; human, iv, 40 mg/m^2): 957 ± 248 nM
- clearance ([3]; human, iv, 40 mg/m^2): 322 mL/min
- AUC ([3]; human, iv, 80 mg/m^2): 12.7 ± 2.87 µM·h
- Cmax ([3]; human, iv, 80 mg/m^2): 2680 ± 1320 nM
- clearance ([3]; human, iv, 80 mg/m^2): 315 mL/min
- AUC ([3]; human, iv, 106 mg/m^2): 32.3 ± 16.3 µM·h
- Cmax ([3]; human, iv, 106 mg/m^2): 3750 ± 1370 nM
- clearance ([3]; human, iv, 106 mg/m^2): 213 mL/min
- half-life ([3]; human, iv, 106 mg/m^2): 24.7 ± 1.8 h
- Treatment related death ([4]; 106mg/m^2): one treatment related death
- Patients with dose limiting toxicity (DLT) ([4]; 106 mg/m^2 weekly IV): 2/4
- ALP (hepatic), adverse events related to 17-DMAG ([4]; Grade 1): 2
- ALT (hepatic), adverse events related to 17-DMAG ([4]; Grade 1): 2
- AST (hepatic), adverse events related to 17-DMAG ([4]; Grade 1): 4
- Alopecia, adverse events related to 17-DMAG ([4]; Grade 1): 2
- Anorexia, adverse events related to 17-DMAG ([4]; Grade 1): 1
- Blurred vision, adverse events related to 17-DMAG ([4]; Grade 1): 2
- Dehydration, adverse events related to 17-DMAG ([4]; Grade 1): 1
- Depression, adverse events related to 17-DMAG ([4]; Grade 1): 1
- Diarrhea, adverse events related to 17-DMAG ([4]; Grade 1): 5
- Dizziness, adverse events related to 17-DMAG ([4]; Grade 1): 1
- Dry eye, adverse events related to 17-DMAG ([4]; Grade 1): 1
- Dry mouth, adverse events related to 17-DMAG ([4]; Grade 1): 3
- Eosinophilia, adverse events related to 17-DMAG ([4]; Grade 1): 1
- Fever, adverse events related to 17-DMAG ([4]; Grade 1): 2
- Hand foot syndrome, adverse events related to 17-DMAG ([4]; Grade 1): 1
- Heartburn, adverse events related to 17-DMAG ([4]; Grade 1): 1
- High protein, adverse events related to 17-DMAG ([4]; Grade 1): 1
- Hypergylcaemia, adverse events related to 17-DMAG ([4]; Grade 1): 2
- Hypertension, adverse events related to 17-DMAG ([4]; Grade 1): 3
- Hyperuricaemia, adverse events related to 17-DMAG ([4]; Grade 1): 1
- Hypocalcaemia, adverse events related to 17-DMAG ([4]; Grade 1): 1
- Hypokalaemia, adverse events related to 17-DMAG ([4]; Grade 1): 2
- Hyponatraemia, adverse events related to 17-DMAG ([4]; Grade 1): 3
- Limb edema, adverse events related to 17-DMAG ([4]; Grade 1): 2
- Low eosinophils, adverse events related to 17-DMAG ([4]; Grade 1): 1
- Low hematocrit, adverse events related to 17-DMAG ([4]; Grade 1): 1
- Low red cell count, adverse events related to 17-DMAG ([4]; Grade 1): 1
- Low urea, adverse events related to 17-DMAG ([4]; Grade 1): 1
- Lymphopenia, adverse events related to 17-DMAG ([4]; Grade 1): 2
- Muscle spasm, adverse events related to 17-DMAG ([4]; Grade 1): 1
- Nausea, adverse events related to 17-DMAG ([4]; Grade 1): 5
- Neuropathy, adverse events related to 17-DMAG ([4]; Grade 1): 1
- Nightmares, adverse events related to 17-DMAG ([4]; Grade 1): 1
- Ocular surface disease, adverse events related to 17-DMAG ([4]; Grade 1): 2
- Oliguria, adverse events related to 17-DMAG ([4]; Grade 1): 1
- Pain, Abdomen, adverse events related to 17-DMAG ([4]; Grade 1): 1
- Pain, Headache, adverse events related to 17-DMAG ([4]; Grade 1): 1
- Pain, Joint, adverse events related to 17-DMAG ([4]; Grade 1): 5
- Pain, Limb, adverse events related to 17-DMAG ([4]; Grade 1): 1
- Pain, Myalgia, adverse events related to 17-DMAG ([4]; Grade 1): 2
- Proteinuria, adverse events related to 17-DMAG ([4]; Grade 1): 3
- Raised CK, adverse events related to 17-DMAG ([4]; Grade 1): 1
- Raised amylase, adverse events related to 17-DMAG ([4]; Grade 1): 1
- Raised bilirubin (hepatic), adverse events related to 17-DMAG ([4]; Grade 1): 1
- Raised leucocytes, adverse events related to 17-DMAG ([4]; Grade 1): 1
- Raised neutrophils, adverse events related to 17-DMAG ([4]; Grade 1): 2
- Rash, adverse events related to 17-DMAG ([4]; Grade 1): 1
- Sinus tachycardia, adverse events related to 17-DMAG ([4]; Grade 1): 1
- Thrombocytopenia, adverse events related to 17-DMAG ([4]; Grade 1): 3
- Vivid dreams, adverse events related to 17-DMAG ([4]; Grade 1): 1
- Voice change, adverse events related to 17-DMAG ([4]; Grade 1): 1
- Vomiting, adverse events related to 17-DMAG ([4]; Grade 1): 2
- Weight loss, adverse events related to 17-DMAG ([4]; Grade 1): 1
- ALP (hepatic), adverse events related to 17-DMAG ([4]; Grade 2): 1
- ALT (hepatic), adverse events related to 17-DMAG ([4]; Grade 2): 1
- Anorexia, adverse events related to 17-DMAG ([4]; Grade 2): 1
- Blurred vision, adverse events related to 17-DMAG ([4]; Grade 2): 2
- Diarrhea, adverse events related to 17-DMAG ([4]; Grade 2): 1
- Dry eye, adverse events related to 17-DMAG ([4]; Grade 2): 2
- Eye (herpes simplex), adverse events related to 17-DMAG ([4]; Grade 2): 1
- Fatigue, adverse events related to 17-DMAG ([4]; Grade 2): 2
- Fever, adverse events related to 17-DMAG ([4]; Grade 2): 1
- Keratitis, adverse events related to 17-DMAG ([4]; Grade 2): 2
- Nausea, adverse events related to 17-DMAG ([4]; Grade 2): 1
- Pain, Joint, adverse events related to 17-DMAG ([4]; Grade 2): 2
- Vomiting, adverse events related to 17-DMAG ([4]; Grade 2): 4
- ALT (hepatic), adverse events related to 17-DMAG ([4]; Grade 3): 1
- AST (hepatic), adverse events related to 17-DMAG ([4]; Grade 3): 1
- Acidosis, adverse events related to 17-DMAG ([4]; Grade 3): 1
- Creatinine, adverse events related to 17-DMAG ([4]; Grade 3): 1
- Dehydration, adverse events related to 17-DMAG ([4]; Grade 3): 1
- Diarrhea, adverse events related to 17-DMAG ([4]; Grade 3): 1
- Fatigue, adverse events related to 17-DMAG ([4]; Grade 3): 1
- Hyponatraemia, adverse events related to 17-DMAG ([4]; Grade 3): 1
- Lymphopenia, adverse events related to 17-DMAG ([4]; Grade 3): 1
- Thrombocytopenia, adverse events related to 17-DMAG ([4]; Grade 3): 1
- γGT (hepatic), adverse events related to 17-DMAG ([4]; Grade 3): 1
- AST (hepatic), adverse events related to 17-DMAG ([4]; Grade 4): 1
- Hypotension, adverse events related to 17-DMAG ([4]; Grade 4): 1
- Renal failure, adverse events related to 17-DMAG ([4]; Grade 5): 1
- Tolerability ([4]; doses ≤ 80mg/m^2): well tolerated
- Maximum tolerated dose (MTD) ([4]; weekly IV, patients with advanced solid tumors): 80 mg/m^2
- Recommended Phase II dose ([4]; weekly, IV): 80 mg/m^2
- IC50 [5]: 63 nM
- Mean plasma HSP72 change between dose levels ([6]; 24 hours after 17-DMAG, compared with first dose cohort): did not differ
- Dose at which HSP72 induction was detected in PBMC ([6]; ELISA (DELFIA), 24 hours after 17-DMAG): ≥ 20 mg/m^2
- Mean HSP72 plasma level post 17-DMAG ([6]; all other patients (without DLT)): 86 ± 140 fmol/mL
- Highest HSP72 plasma levels post 17-DMAG ([6]; the 2 patients with DLT (106 mg/m^2), individual values): 1250 fmol/mL and 5610 fmol/mL
- HSP90 inhibition in tumor ([7]; 106 mg/m^2, single set of samples): confirmed
- Patients with HSP90 inhibition detected in tumor ([7]; 24 hrs after 80mg/m^2): 3/5
- Tumors with HSP72 induced ([7]; 24 hrs after 80mg/m^2): 4/5
- Tumors with client protein depletion (CDK4 or ERBB2) ([7]; 24 hrs after 80mg/m^2): 3/5
